# Measured values: ChEMBL document CHEMBL3351356, “Development of a novel class of mitochondrial ubiquinol-cytochrome c reductase binding protein (UQCRB) modulators as promising antiangiogenic leads” (J Med Chem, 2014)
# Calls of active or inactive are those of the source. The rule behind the calls is not given here.
# What was measured:
# Chorioallantoic membrane [1] = assay: Antiangiogenic activity in chicken chorioallantoic membrane assessed as inhibition of blood vessel formation (reference value: 23%); format: functional, cell membranes; settings: Gallus gallus, dose or concentration not given here
# How it was run: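 Fertilized chick eggs held at 37 °C in a humidified incubator; about 2 mL albumin withdrawn on day 3. Compound-loaded Thermanox coverslips placed on the CAM of 4.5-day embryos; retinoic acid served as positive control. Result given as percent positive eggs of eggs tested.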
# [2] = biological target: T1, Cytochrome b-c1 complex subunit 7 (Homo sapiens, UniProt P14927); assay: Modulation of UQCRB in human HepG2 cells assessed as inhibition of HIF-1alpha for 4 hrs under 1%O2 by Western blot analysis; format: cell-based
# T1 sequence (P14927 whole entry): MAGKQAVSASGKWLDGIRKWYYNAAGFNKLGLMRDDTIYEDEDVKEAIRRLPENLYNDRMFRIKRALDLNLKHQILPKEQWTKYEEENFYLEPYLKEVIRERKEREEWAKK
# How it was run: (§1)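 HepG2 cells pretreated with compound for 30 min, then exposed to 1% O₂ for 4 h. HIF-1α and tubulin measured by Western blot and quantified by densitometry.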
# [3] = Thermodynamic solubility in H2O by HPLC; format: physicochemical; settings: water; read-out: Therm_solubility
# Chorioallantoic membrane [4] = assay: Toxicity in chicken chorioallantoic membrane assessed as induction of rupture of pre-existing vessels; format: cell membranes, Gallus gallus; settings: in vivo
# [5] = Thermodynamic solubility in PBS by HPLC; format: physicochemical; settings: read-out: Therm_solubility
# HUVEC [6] = assay: Toxicity in HUVEC assessed as reduction in cell viability by trypan blue staining method; format: cell-based; settings: human
# How it was run: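 HUVECs tested by trypan blue staining, run in parallel with the VEGF-stimulated invasion and tube formation assays at the same concentrations.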
# HepG2 [7] = assay: Cytotoxicity against human HepG2 cells assessed as effect on cell viability at 1 to 20 uM after 72 hrs by MTT assay; format: cell-based; settings: hepg2, 72 h
# Mus musculus = assay: Toxicity in human U87MG cells implanted into Balb C mouse assessed as body weight loss at 20 mg/kg, ip every other day measured on day 18; format: organism-based, U-87MG ATCC; parameters: dose 20 mg/kg, route intraperitoneal; settings: in vivo
# How it was run: (§2)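 Female athymic Balb C nu/nu mice, 4 weeks old, implanted subcutaneously in the dorsal flank with 5 × 10⁶ U87MG cells in PBS/Matrigel (1:1). At palpable tumors (50−100 mm³), randomized into two groups (n = 8). Dosed intraperitoneally with vehicle or 20 mg/kg every other day. Tumor volume and body weight followed over 17 days.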
# [8] = Antitumor activity against human U87MG cells assessed as inhibition of cell growth after 72 hrs by MTT assay; format: functional, cell-based, U-87MG ATCC; settings: U-87 MG
# HepG2 [9] = assay: Inhibition of hypoxia-induced VEGF expression in human HepG2 cells at 1 to 5 uM for 30 mins followed by 1%O2 for 16 hrs by ELISA; format: functional, cell-based
# How it was run: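 HepG2 cells pretreated with compound for 30 min, then exposed to 1% O₂ for 16 h. VEGF protein in culture supernatant measured by VEGF-specific ELISA. Mean ± SE of three independent experiments.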
# [10] = biological target: T2, Cytochrome b-c1 complex subunit 7 (Homo sapiens) (UniProt P14927); assay: Modulation of UQCRB in human HepG2 cells assessed as inhibition of HIF-1alpha accumulation at 1 to 10 uM for 4 hrs under 1%O2 by Western blot analysis; format: cell-based; how it was run: as §1
# T2 sequence (whole entry): T1 sequence (P14927 whole entry)
# [11] = biological target: T2, Cytochrome b-c1 complex subunit 7 (Homo sapiens); assay: Binding affinity to UQCRB in human HepG2 cells assessed as inhibition of hypoxia-induced mitochondrial ROS generation under 1%O2 for 10 mins after 30 mins by MitoSOX Red fluorescence assay; format: cell-based
# How it was run: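 HepG2 cells pretreated with compound for 30 min, then held at 1% O₂ for 10 min. Loaded with MitoSOX Red (5 μM) for 10 min, lysed and centrifuged. Fluorescence of protein-normalized supernatant read at ex 510 / em 580 nm. Mean ± SE of three independent experiments.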
# U-87MG ATCC [12] = assay: Antitumor activity against human U87MG cells implanted into Balb C mouse assessed as inhibition of tumor growth at 20 mg/kg, ip every other day measured on day 18; format: functional, organism-based; parameters: dose 20 mg/kg; how it was run: as §2
# U-87MG ATCC [13] = assay: Antitumor activity against human U87MG cells implanted into Balb C mouse assessed as VEGF expression in tumor at 20 mg/kg, ip every other day measured on day 18 by immunohistochemical staining; format: functional, organism-based; parameters: dose 20 mg/kg
# How it was run: (§3)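 Paraffin tumor sections (4 μm) incubated overnight at 4 °C with anti-CD31, anti-HIF-1α or anti-VEGF antibodies. Then FITC- or Alexa-conjugated secondary antibodies for 45 min at room temperature, with DAPI counterstain.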
# HUVEC [14] = assay: Antiangiogenic activity in HUVEC assessed as inhibition of VEGF-induced invasion by Transwell chyamber system; format: functional, cell-based; settings: Homo sapiens
# How it was run: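 HUVECs serum-starved, then stimulated with VEGF with or without compound. Invasion measured in Transwell chambers with 8.0 μm pore polycarbonate filter inserts; invaded cells counted by light microscope at 100×. Basal invasiveness of HUVECs in serum-free medium normalized to 100%. Mean ± SE of three independent experiments.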
# [15] = biological target: T2, Cytochrome b-c1 complex subunit 7 (Homo sapiens); assay: Displacement of biotin-labeled terpestacin from UQCRB (unknown origin) by surface plasmon resonance; settings: concentration not given here
# How it was run: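 Biotin (control) and biotinylated terpestacin immobilized on a streptavidin sensor chip. Competitor (25 μM) incubated with purified UQCRB (25 μM) in pH 7.4 buffer (10 mM HEPES, 150 mM NaCl, 3 mM EDTA). Complexes injected at 30 μL/min; chip regenerated with 50 mM NaOH. Binding taken as resonance on biotinylated terpestacin minus resonance on biotin.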
# U-87MG ATCC [16] = assay: Antitumor activity against human U87MG cells implanted into Balb C mouse assessed as decrease in microvessel density at 20 mg/kg, ip every other day measured on day 18; format: functional, organism-based; parameters: dose 20 mg/kg
# U-87MG ATCC [17] = assay: Antitumor activity against human U87MG cells implanted into Balb C mouse assessed as CD31 expression in tumor at 20 mg/kg, ip every other day measured on day 18 by immunohistochemical staining; format: functional, organism-based; parameters: dose 20 mg/kg; how it was run: as §3
# U-87MG ATCC [18] = assay: Antitumor activity against human U87MG cells implanted into Balb C mouse assessed as HIF1alpha expression in tumor at 20 mg/kg, ip every other day measured on day 18 by immunohistochemical staining; format: functional, organism-based; parameters: dose 20 mg/kg; how it was run: as §3
# HUVEC [19] = assay: Antiangiogenic activity in HUVEC assessed as inhibition of VEGF-induced tube formation by optical microscopy; format: functional, cell-based; settings: Homo sapiens
# How it was run: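 Serum-starved HUVECs on Matrigel, VEGF-stimulated with or without compound. Connected cells counted in random fields at 100× and divided by total cells in the same field. Basal tube formation in serum-free medium normalized to 100%. Mean ± SE of three independent experiments.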
structure (smiles),measurement,setting,value
CC1=C(/C=C/C(C)=C/C=C/C(C)=C/C(=O)O)C(C)(C)CCC1,inhibition,Chorioallantoic membrane [1],67%
O=C(O)c1cc(NS(=O)(=O)c2ccc(-c3ccccc3)cc2)ccc1O,IC50,[2],> 20 µM
O=S(=O)(Nc1ccc(O)cc1)c1ccc(-c2ccccc2)cc1 [listing 1 of 2 here],solubility thermodynamic,[3],< 2.06 µg/mL
same,Activity,Chorioallantoic membrane [4],Non-toxic
same,IC50,[2],2.5 µM
same,solubility thermodynamic,[5],< 2.06 µg/mL
same,Activity,HUVEC [6],Non-toxic
same,Activity,HepG2 [7],Non-toxic
O=S(=O)(Nc1ccc([O-])cc1)c1ccc(-c2ccccc2)cc1.[K+],solubility thermodynamic,[3],> 500 µg/mL
same,IC50,[2],5 µM
same,solubility thermodynamic,[5],108 µg/mL
same,Activity,Mus musculus,Non-toxic
same,IC50,[8],12.5 µM
O=S(=O)(Nc1ccc(O)c2ncccc12)c1ccc(-c2ccccc2)cc1,IC50,[2],20 µM
same,solubility thermodynamic,[5],7.26 µg/mL
O=S(=O)(Nc1cccc2c(O)cccc12)c1ccc(-c2ccccc2)cc1,IC50,[2],> 20 µM
CC(C)(C)c1ccc(S(=O)(=O)Nc2ccc(O)c3ccccc23)cc1,IC50,[2],> 20 µM
O=S(=O)(Nc1ccc(O)c(Cl)c1)c1ccc(-c2ccccc2)cc1,IC50,[2],> 20 µM
CC(C)(C)c1ccc(S(=O)(=O)Nc2ccccc2O)cc1,IC50,[2],8 µM
O=S(=O)(Nc1ccc(O)c(F)c1)c1ccc(-c2ccccc2)cc1,IC50,[2],> 20 µM
O=S(=O)(Nc1ccc(O)cc1)c1ccc(-c2ccccc2)cc1 [listing 2 of 2 here],inhibition,HepG2 [9],Active
same,inhibition,Chorioallantoic membrane [1],69%
same,inhibition,[10],Active
same,inhibition,[11],Dose-dependent effect
same,inhibition,U-87MG ATCC [12],Active
same,inhibition,U-87MG ATCC [13],Active
same,inhibition,HUVEC [14],Dose-dependent effect
same,inhibition,[15],40%
same,inhibition,U-87MG ATCC [16],Active
same,inhibition,U-87MG ATCC [17],Active
same,inhibition,U-87MG ATCC [18],Active
same,inhibition,HUVEC [19],Dose-dependent effect
O=S(=O)(Nc1cccc2ccc(O)cc12)c1ccc(-c2ccccc2)cc1,IC50,[2],> 20 µM
CC(C)(C)c1ccc(S(=O)(=O)Nc2ccc(O)cc2)cc1,Activity,Chorioallantoic membrane [4],Non-toxic
same,inhibition,HepG2 [9],Active
same,inhibition,Chorioallantoic membrane [1],65%
same,IC50,[2],5 µM
same,solubility thermodynamic,[5],26.7 µg/mL
same,inhibition,[10],Active
same,inhibition,[11],Dose-dependent effect
same,inhibition,HUVEC [14],Dose-dependent effect
same,inhibition,[15],40%
same,Activity,HUVEC [6],Non-toxic
same,Activity,HepG2 [7],Non-toxic
same,inhibition,HUVEC [19],Dose-dependent effect
Cc1ccc(S(=O)(=O)Nc2ccc(O)cc2)cc1,IC50,[2],> 20 µM
O=S(=O)(Nc1ccc(O)c2ccccc12)c1ccc(-c2ccccc2)cc1,IC50,[2],> 20 µM
CC(C)(C)c1ccc(S(=O)(=O)Nc2cccc(O)c2)cc1,IC50,[2],8 µM
O=S(=O)(Nc1ccc(O)cc1)c1ccc2ccccc2c1,IC50,[2],> 20 µM
CCc1ccc(S(=O)(=O)Nc2ccc(O)cc2)cc1,IC50,[2],> 20 µM
CC(C)(C)c1ccc(S(=O)(=O)Nc2ccc(O)c3ncccc23)cc1,IC50,[2],20 µM
same,solubility thermodynamic,[5],12.8 µg/mL
O=S(=O)(Nc1ccc(O)cc1)c1cccc2cccnc12,IC50,[2],> 20 µM
